ChEMBL document CHEMBL1157311, “Aurilides B and C, cancer cell toxins from a Papua New Guinea collection of the marine cyanobacterium Lyngbya majuscula” (2006)
Active and inactive are the calls of the source. No cut-off for these calls is given here.

Key:
SF-268 = assay: Growth inhibition of human SF268 cells; format: functional
HCT-116 = assay: Growth inhibition of human HCT116 cells; format: functional
[1] = Growth inhibition of human RPMI8266 cells; format: functional
HOP-92 = assay: Growth inhibition of human HOP92 cells; format: functional
NCI-H226 = assay: Growth inhibition of human NCI-H226 cells; format: functional
A10 = assay: Disruption of microfilament in rat A10 cells at 2.9 uM after 24 hrs by rhodamine-phalloidin assay; format: functional, cell-based
Procedure, shortened: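 A-10 smooth muscle cells grown on glass coverslips in BME with 10% fetal calf serum and exposed 24 h. Fixed in 3% paraformaldehyde, permeabilised with 0.2% Triton X-100, reduced with NaBH4, then stained 45 min with 100 nM TRITC-phalloidin for actin and with DAPI for DNA. Microfilament network scored by fluorescence microscopy.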

SNB-75 = assay: Growth inhibition of human SNB75 cells; format: functional
CAKI-1 = assay: Growth inhibition of human CAKI1 cells; format: functional
DU-145 = assay: Growth inhibition of human DU145 cells; format: functional
SK-MEL-5 = assay: Growth inhibition of human SK-MEL-5 cells; format: functional
SF-539 = assay: Growth inhibition of human SF539 cells; format: functional
[2] = Growth inhibition of human OVACR5 cells; format: functional
HT-29 = assay: Growth inhibition of human HT29 cells; format: functional
786-0 = assay: Growth inhibition of human 786-0 cells; format: functional
IGROV-1 = assay: Growth inhibition of human IGROV1 cells; format: functional
U-251 = assay: Growth inhibition of human U251 cells; format: functional
EKVX = assay: Growth inhibition of human EKVX cells; format: functional
UACC-62 = assay: Growth inhibition of human UACC62 cells; format: functional
SK-OV-3 = assay: Growth inhibition of human SKOV3 cells; format: functional
COLO 205 = assay: Growth inhibition of human COLO205 cells; format: functional
SW-620 = assay: Growth inhibition of human SW620 cells; format: functional; conditions: read-out: pLC50 (the source's name) (converted)
SK-MEL-2 = assay: Growth inhibition of human SK-MEL-2 cells; format: functional
SK-MEL-28 = assay: Growth inhibition of human SK-MEL-28 cells; format: functional
MCF7 = assay: Growth inhibition of human MCF7 cells; format: functional
PC-3 = assay: Growth inhibition of human PC3 cells; format: functional
ACHN = assay: Growth inhibition of human ACHN cells; format: functional
[3] = Growth inhibition of human […] cells; format: functional
NCI-H460 = assay: Growth inhibition of human NCI-H460 cells; format: functional; conditions: read-out: pLC50 (the source's name) (converted)
MDA-MB-231 = assay: Growth inhibition of human MDA-MB-231 cells; format: functional
[4] = read-out: pLC50 (the source's name) (converted)

SMILES: CC/C=C(\C)[C@H]1OC(=O)[C@H](C)N(C)C(=O)[C@H](C(C)C)NC(=O)CN(C)C(=O)[C@H]([C@H](C)CC)N(C)C(=O)[C@H](C(C)C)NC(=O)[C@@H]([C@@H](C)CC)OC(=O)/C(C)=C/C[C@H](O)[C@@H]1C [AURILIDE B]
- GI50 (SF-268): < 10 nM
- CC50 (SF-268; [4]): 794 nM
- GI50 (HCT-116): < 10 nM
- CC50 (HCT-116; [4]): < 10 nM
- TGI (HCT-116; read-out: pTGI): < 10 nM
- GI50 [1]: < 10 nM
- CC50 [1, 4]: > 100000 nM
- TGI ([1]; read-out: pTGI): < 10 nM
- GI50 (HOP-92): < 10 nM
- CC50 (HOP-92; [4]): 58900 nM
- TGI (HOP-92; read-out: pTGI): < 10 nM
- GI50 (NCI-H226): < 10 nM
- CC50 (NCI-H226; [4]): < 10 nM
- TGI (NCI-H226; read-out: pTGI): < 10 nM
- Activity (A10): Active
- CC50 (SNB-75; [4]): 83200 nM
- TGI (SNB-75; read-out: pTGI): < 10 nM
- GI50 (CAKI-1): < 10 nM
- TGI (CAKI-1; read-out: pTGI): < 10 nM
- GI50 (DU-145): < 10 nM
- CC50 (DU-145; [4]): < 10 nM
- TGI (DU-145; read-out: pTGI): < 10 nM
- GI50 (SK-MEL-5): 219 nM
- CC50 (SK-MEL-5; [4]): 3020 nM
- TGI (SK-MEL-5; read-out: pTGI (converted)): 490 nM
- GI50 (SF-539): < 10 nM
- CC50 (SF-539; [4]): < 10 nM
- TGI (SF-539; read-out: pTGI): < 10 nM
- GI50 [2]: < 10 nM
- CC50 [2, 4]: < 10 nM
- TGI ([2]; read-out: pTGI): < 10 nM
- GI50 (HT-29): < 10 nM
- CC50 (HT-29; [4]): > 100000 nM
- TGI (HT-29; read-out: pTGI): > 100000 nM
- GI50 (786-0): < 10 nM
- CC50 (786-0; [4]): < 10 nM
- TGI (786-0; read-out: pTGI): < 10 nM
- GI50 (IGROV-1): < 10 nM
- CC50 (IGROV-1; [4]): > 100000 nM
- TGI (IGROV-1; read-out: pTGI): < 10 nM
- GI50 (U-251): < 10 nM
- TGI (U-251; read-out: pTGI): < 10 nM
- GI50 (EKVX): < 10 nM
- CC50 (EKVX; [4]): < 10 nM
- TGI (EKVX; read-out: pTGI): < 10 nM
- GI50 (UACC-62): < 10 nM
- TGI (UACC-62; read-out: pTGI): < 10 nM
- GI50 (SK-OV-3): < 10 nM
- CC50 (SK-OV-3; [4]): 38900 nM
- GI50 (COLO 205): < 10 nM
- CC50 (COLO 205; [4]): > 100000 nM
- TGI (COLO 205; read-out: pTGI): > 100000 nM
- CC50 (SW-620): > 100000 nM
- GI50 (SK-MEL-2): < 10 nM
- CC50 (SK-MEL-2; [4]): > 100000 nM
- TGI (SK-MEL-2; read-out: pTGI): < 10 nM
- GI50 (SK-MEL-28): < 10 nM
- CC50 (SK-MEL-28; [4]): > 100000 nM
- TGI (SK-MEL-28; read-out: pTGI): < 10 nM
- GI50 (MCF7): < 10 nM
- CC50 (MCF7; [4]): > 100000 nM
- TGI (MCF7; read-out: pTGI (converted)): 19100 nM
- GI50 (PC-3): < 10 nM
- CC50 (PC-3; [4]): < 10 nM
- TGI (PC-3; read-out: pTGI): < 10 nM
- GI50 (ACHN): < 10 nM
- CC50 (ACHN; [4]): > 100000 nM
- GI50 [3]: < 10 nM
- TGI ([3]; read-out: pTGI): < 10 nM
- CC50 (NCI-H460): 77600 nM
- GI50 (MDA-MB-231): < 10 nM
- TGI (MDA-MB-231; read-out: pTGI): < 10 nM
